Results from ChEMBL document CHEMBL4118251 (J Med Chem, 2018).
pEC50: −log10 of the molar value.

What was measured:
Cynomolgus monkey [1] = assay: Antiobesity activity in diet-induced obesity cynomolgus monkey model assessed as reduction in body weight at 1.5 ug/kg on day 1 to 3, 3 ug/kg on day 4 to 6, 4.5 ug/kg on day 7 to 9, 6 ug/kg from day 10 to 17 and 8 ug/kg on day 18 to 42 administered sc once daily measured every 3 to 4 days during compound dosing relative to control; type: functional, Macaca fascicularis; design: scale not given: the % may be the effect or the level left
Summary of the method: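 Obese diabetic cynomolgus monkeys were offered about 680 kcal/day. They were block-randomized into 3 groups by body weight, fasted glucose and %HbA1C. Dosing was once daily sc in PBS vehicle over a 6-week study with ramped doses. Food and water intake were logged daily, and body weight was measured every 3–4 days. Two insulin-requiring vehicle animals were excluded.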

[2] = Solubility in pH 4.5 acetate buffer at 10 mg/ml after 2 hrs by UPLC-UV analysis; type: physicochemical
Summary of the method: (§1)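 Buffers were 100 mM sodium acetate pH 4.5 or 100 mM sodium phosphate pH 7.4, with or without 0.5% phenol. Solid peptide was dispersed at 10 mg/mL, with content corrected by UPLC-MS and ion chromatography, and gently agitated for 2 h. After centrifugation (15 min, 3000 rcf), the supernatant was diluted 1:10 and quantified by UPLC-UV against a DMSO standard curve.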

[3] = Plasma concentration in diet-induced obesity cynomolgus monkey model at 8 ug/kg, sc for 6 weeks measured […] dose on day 43 by LC-MS analysis; type: ADME, organism-based, Macaca fascicularis; conditions: 0.008 mg/kg
Summary of the method: (§2)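 Obese diabetic cynomolgus monkeys were dosed once daily sc with PBS-diluted drug for 6 weeks. On day 43, blood was drawn just before dosing and at 1, 2, 4, 8 and 22 h after, into EDTA-2K tubes. Plasma was separated at 2500 × g for 10 min at 4 °C. The dual agonist was measured by LC-MS after protein precipitation; liraglutide was measured by ELISA.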

Cynomolgus monkey [4] = assay: Potency index, ratio of liraglutide dose to compound dose for antiobesity activity in diet-induced obesity cynomolgus monkey model assessed as reduction in body weight administered sc once daily measured every 3 to 4 days during compound dosing; type: functional, Macaca fascicularis
Cynomolgus monkey [5] = assay: Hypoglycemic activity in diet-induced obesity cynomolgus monkey model assessed as plasma HbA1c level at 1.5 ug/kg on day 1 to 3, 3 ug/kg on day 4 to 6, 4.5 ug/kg on day 7 to 9, 6 ug/kg from day 10 to 17 and 8 ug/kg on day 18 to 42 administered sc once daily measured on day 43 post last dose (reference value: 8.7 +/- 0.8%); type: functional, Macaca fascicularis
[6] = Agonist activity at monkey GIP receptor expressed in HEK293 cells assessed as cAMP accumulation after 30 mins by HTRF assay; type: cell-based, Macaca mulatta; conditions: Macaca mulatta, HEK293, 0.5 h
Summary of the method: (§3)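 HEK293 lines stably expressing human or monkey receptor were detached with accutase. Cells were resuspended at 400 000 cells/mL in HBSS/20 mM HEPES/0.1% BSA/2 mM IBMX and exposed to peptide for 30 min at room temperature. cAMP was read by HTRF (665/620 nm) after 1 h lysis.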

[7] = molecular target: Glucagon-like peptide 1 receptor (Macaca fascicularis, UniProt F8V479); assay: Agonist activity at monkey GLP1R expressed in HEK293 cells assessed as cAMP accumulation after 30 mins by HTRF assay; type: cell-based, Macaca mulatta
[8] = Plasma concentration in diet-induced obesity cynomolgus monkey model at 8 ug/kg, sc for 6 weeks measured 1 hr post dose on day 43 by LC-MS analysis; type: ADME, organism-based, Macaca fascicularis; conditions: 0.008 mg/kg; summary of the method: as §2
[9] = Plasma concentration in diet-induced obesity cynomolgus monkey model at 8 ug/kg, sc for 6 weeks measured 8 hrs post dose on day 43 by LC-MS analysis; type: ADME, organism-based, Macaca fascicularis; conditions: 0.008 mg/kg; summary of the method: as §2
[10] = Solubility in pH 4.5 acetate buffer at 10 mg/ml after 2 hrs in presence of 0.5% phenol by UPLC-UV analysis
[11] = molecular target: Glucagon-like peptide 1 receptor (Homo sapiens, UniProt P43220); assay: Agonist activity at human GLP1R expressed in HEK293 cells assessed as cAMP accumulation after 30 mins by HTRF assay; type: functional, cell-based
[12] = Solubility in pH 4.5 acetate buffer at 10 mg/ml after 2 hrs in presence of 0.5% phenol by UPLC-UV analysis; type: physicochemical; summary of the method: as §1
[13] = Ratio of EC50 for monkey glucagon receptor expressed in HEK293 cells to EC50 for human glucagon receptor expressed in HEK293 cells; type: cell-based; summary of the method: as §3
[14] = Plasma concentration in diet-induced obesity cynomolgus monkey model at 8 ug/kg, sc for 6 weeks measured 22 hrs post dose on day 43 by LC-MS analysis; type: ADME, organism-based, Macaca fascicularis; conditions: 0.008 mg/kg; summary of the method: as §2
[15] = Agonist activity at monkey glucagon receptor expressed in HEK293 cells assessed as cAMP accumulation after 30 mins by HTRF assay; type: cell-based, Macaca mulatta; conditions: Macaca mulatta, HEK293, 0.5 h; summary of the method: as §3
Homo sapiens = organism: Homo sapiens; assay: Selectivity ratio of EC50 for human glucagon receptor expressed in HEK293 cells to EC50 for human GLP1R expressed in HEK293 cells; type: cell-based; summary of the method: as §3
[16] = Plasma concentration in diet-induced obesity cynomolgus monkey model at 8 ug/kg, sc for 6 weeks measured 4 hrs post dose on day 43 by LC-MS analysis; type: ADME, organism-based, Macaca fascicularis; conditions: 0.008 mg/kg; summary of the method: as §2
[17] = molecular target: T1, Gastric inhibitory polypeptide receptor (Homo sapiens, UniProt P48546); assay: Agonist activity at human GIP receptor expressed in HEK293 cells assessed as cAMP accumulation after 30 mins by HTRF assay; type: functional, cell-based
T1 sequence (P48546 whole entry): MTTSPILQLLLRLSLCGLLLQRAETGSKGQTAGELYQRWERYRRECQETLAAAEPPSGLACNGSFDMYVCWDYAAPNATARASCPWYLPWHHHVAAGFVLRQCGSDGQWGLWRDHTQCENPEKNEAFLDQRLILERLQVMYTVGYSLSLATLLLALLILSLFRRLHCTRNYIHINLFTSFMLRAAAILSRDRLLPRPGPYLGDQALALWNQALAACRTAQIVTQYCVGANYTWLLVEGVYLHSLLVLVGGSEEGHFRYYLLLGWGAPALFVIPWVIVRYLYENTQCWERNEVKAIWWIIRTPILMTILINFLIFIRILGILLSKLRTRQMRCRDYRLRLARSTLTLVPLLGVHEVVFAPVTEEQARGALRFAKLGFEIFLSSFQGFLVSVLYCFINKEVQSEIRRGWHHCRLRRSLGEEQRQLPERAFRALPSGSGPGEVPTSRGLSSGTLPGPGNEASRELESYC

[18] = Plasma concentration in diet-induced obesity cynomolgus monkey model at 8 ug/kg, sc for 6 weeks measured 2 hrs post dose on day 43 by LC-MS analysis; type: ADME, organism-based, Macaca fascicularis; conditions: 0.008 mg/kg; summary of the method: as §2
[19] = Solubility in pH 4.5 acetate buffer at 10 mg/ml after 2 hrs by UPLC-UV analysis
[20] = AUC (0 to 22 hrs) in diet-induced obesity cynomolgus monkey model at 8 ug/kg, sc for 6 weeks on day 43 by LC-MS analysis; type: ADME, organism-based, Macaca fascicularis; design: dose 8 ug/kg, time < 22 hr, route subcutaneous; conditions: in vivo, 0.008 mg/kg; summary of the method: as §2
Glucagon receptor = Glucagon receptor (Homo sapiens, UniProt P47871); assay: Agonist activity at human glucagon receptor expressed in HEK293 cells assessed as cAMP accumulation after 30 mins by HTRF assay; type: functional, cell-based
Sequence of Glucagon receptor (P47871 whole entry): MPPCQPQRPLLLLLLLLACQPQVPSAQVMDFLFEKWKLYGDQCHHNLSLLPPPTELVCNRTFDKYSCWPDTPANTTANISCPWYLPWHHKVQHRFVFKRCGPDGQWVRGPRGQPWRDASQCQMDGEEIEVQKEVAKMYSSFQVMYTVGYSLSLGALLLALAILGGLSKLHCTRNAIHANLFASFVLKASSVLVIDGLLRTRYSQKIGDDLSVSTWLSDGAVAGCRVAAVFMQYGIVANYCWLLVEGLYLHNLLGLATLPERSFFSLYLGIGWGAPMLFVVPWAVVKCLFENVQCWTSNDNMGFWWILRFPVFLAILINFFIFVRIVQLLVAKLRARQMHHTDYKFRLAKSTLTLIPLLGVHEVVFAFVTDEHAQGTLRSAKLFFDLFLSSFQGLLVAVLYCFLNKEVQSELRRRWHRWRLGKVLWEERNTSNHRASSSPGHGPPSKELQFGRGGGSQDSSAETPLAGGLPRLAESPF

Sequence of Glucagon-like peptide 1 receptor (Homo sapiens, UniProt P43220) (P43220 whole entry): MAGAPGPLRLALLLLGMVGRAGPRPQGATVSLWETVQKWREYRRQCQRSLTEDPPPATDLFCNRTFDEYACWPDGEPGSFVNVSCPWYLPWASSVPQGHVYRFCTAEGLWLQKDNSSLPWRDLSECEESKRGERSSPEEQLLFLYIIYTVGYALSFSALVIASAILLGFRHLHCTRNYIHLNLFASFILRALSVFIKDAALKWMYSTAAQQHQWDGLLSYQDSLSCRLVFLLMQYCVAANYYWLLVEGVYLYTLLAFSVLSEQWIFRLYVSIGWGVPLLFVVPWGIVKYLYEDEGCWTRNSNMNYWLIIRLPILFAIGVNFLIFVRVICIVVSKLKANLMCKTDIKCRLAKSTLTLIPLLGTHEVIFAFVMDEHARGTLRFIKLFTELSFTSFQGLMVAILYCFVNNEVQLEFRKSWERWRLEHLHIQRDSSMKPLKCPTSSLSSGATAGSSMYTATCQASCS
Sequence of Glucagon-like peptide 1 receptor (Macaca fascicularis, UniProt F8V479) (F8V479 whole entry): as the sequence (P43220 whole entry) above, with A4T, M17V, S135N, F143S, S225G, L228V, L260F, W264R, I272V counted along it

CCCCCCCCCCCCCCCCC(=O)[C@H](CCN[C@@H](CCC(=O)NCCCC[C@H](NC(=O)[C@H](CCC(N)=O)NC(=O)[C@H](CCCCN)NC(=O)[C@H](CO)NC(=O)[C@H](CC(C)C)NC(=O)[C@H](CC(=O)O)NC(=O)[C@H](CO)NC(=O)[C@@H](NC(=O)[C@H](Cc1ccccc1)NC(=O)[C@@H](NC(=O)CNC(=O)[C@H](CCC(N)=O)NC(=O)C(C)(C)NC(=O)[C@@H](N)Cc1cnc[nH]1)[C@@H](C)O)[C@@H](C)O)C(=O)N[C@@H](CC(=O)O)C(=O)N[C@@H](CCC(=O)O)C(=O)N[C@@H](CCC(N)=O)C(=O)N[C@@H](CCCNC(=N)N)C(=O)N[C@@H](C)C(=O)N[C@@H](CCCCN)C(=O)N[C@@H](CC(C)C)C(=O)N[C@@H](Cc1ccccc1)C(=O)N[C@H](C(=O)N[C@@H](CCC(=O)O)C(=O)N[C@@H](Cc1c[nH]c2ccccc12)C(=O)N[C@@H](CC(C)C)C(=O)NC(C)(C)C(=O)N[C@@H](C)C(=O)NCC(=O)NCC(=O)N1CCC[C@H]1C(=O)N1CCC[C@H]1C(=O)N[C@@H](CO)C(=O)N[C@@H](C)C(=O)N[C@@H](CCCCN)C(=O)N1CCC[C@H]1C(=O)N1CCC[C@H]1C(=O)N1CCC[C@H]1C(=O)N[C@@H](CCCCN)C(N)=O)[C@@H](C)CC)C(=O)O)C(=O)O
Activity (Cynomolgus monkey [1]): 6.9% | solubility at 2 h [2]: ≥ 10000 µg/mL | concentration at 1008 h [3]: 0.66 ng/mL | Ratio (Cynomolgus monkey [4]): 5 | Activity (Cynomolgus monkey [5]): 7.1% | pEC50 [6]: 8.69 | pEC50 [7]: 11.70 | concentration at 1 h [8]: 21.6 ng/mL | concentration at 8 h [9]: 12.4 ng/mL | solubility at 2 h [10]: ≥ 10000 µg/mL | pEC50 [11]: 11.74 | solubility at 2 h [12]: ≥ 10000 µg/mL | Ratio EC50 [13]: 4 | concentration at 22 h [14]: 0.69 ng/mL | pEC50 [15]: 9.89 | Ratio EC50 (Homo sapiens): 10 to 15 | concentration at 4 h [16]: 24.3 ng/mL | pEC50 [17]: 8.69 | concentration at 2 h [18]: 28 ng/mL | solubility at 2 h [19]: ≥ 10000 µg/mL | AUC at 22 h [20]: 254 ng·h/mL | pEC50 (Glucagon receptor): 10.54
